ChEMBL document CHEMBL3580545, “Steroidal Alkaloids from Veratrum nigrum Enhance Glucose Uptake in Skeletal Muscle Cells” (J Nat Prod, 2015)
pIC50: −log10 of the molar value. Active and inactive are the calls of the source. The calls are words filed in the database; no cut-off is given here.

What was measured:
C2C12 [1] = assay: Potentiation of insulin-induced 2-deoxy-[3H]-glucose uptake in mouse C2C12 cells at 10 uM preincubated with cells followed by insulin induction for 30 mins by liquid scintillation counting analysis relative to control; format: functional
Summary of the method: (§1)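 Differentiated C2C12 myotubes, serum-starved 3 h then 1 h in KRPH buffer pH 7.4, given compound (0.1% DMSO), then 100 nM insulin for 30 min. 2-Deoxy-[3H]-glucose (0.5 μCi/mL) with 100 μM 2-deoxy-D-glucose taken up for 10 min. Cells washed in cold PBS, lysed in 0.1% SDS/0.5 M NaOH, scintillation counted and normalized to total protein. Mean ± SEM, three experiments in triplicate.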

C2C12 [2] = assay: Induction of 2-deoxy-[3H]-glucose uptake in mouse C2C12 cells at 10 uM after 2 hrs by liquid scintillation counting analysis relative to control; format: functional
Summary of the method: (§2)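 C2C12 myoblasts grown in DMEM/10% FBS, differentiated at confluence in 1% FBS DMEM to day 4. Myotubes serum-starved 3 h (0.2% BSA), 1 h in KRPH buffer pH 7.4, then compound (0.1% DMSO) for 2 h. Uptake of 0.5 μCi/mL 2-deoxy-[3H]-glucose plus 100 μM 2-deoxy-D-glucose for 10 min. Ice-cold PBS wash, SDS/NaOH lysis, scintillation counting normalized to protein. Three independent experiments in triplicate, mean ± SEM.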

[3] = molecular target: T1, Tyrosine-protein phosphatase non-receptor type 1 (Homo sapiens, UniProt P18031); assay: Inhibition of PTP1B (unknown origin) using p-nitrophenyl phosphate as substrate after 30 mins
T1 sequence (P18031 whole entry): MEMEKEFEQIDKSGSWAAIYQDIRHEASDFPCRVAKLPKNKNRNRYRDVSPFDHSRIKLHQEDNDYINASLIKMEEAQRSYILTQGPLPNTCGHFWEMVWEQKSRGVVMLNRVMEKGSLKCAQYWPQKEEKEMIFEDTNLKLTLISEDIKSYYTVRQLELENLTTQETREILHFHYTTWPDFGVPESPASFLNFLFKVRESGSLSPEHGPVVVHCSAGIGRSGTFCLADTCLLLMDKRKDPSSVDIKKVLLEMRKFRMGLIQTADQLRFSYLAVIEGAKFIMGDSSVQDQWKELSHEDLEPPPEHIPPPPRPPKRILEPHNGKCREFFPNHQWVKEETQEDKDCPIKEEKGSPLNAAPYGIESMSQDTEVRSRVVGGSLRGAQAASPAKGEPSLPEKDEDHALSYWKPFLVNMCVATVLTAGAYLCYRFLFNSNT
Summary of the method: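 PTP1B (source not stated) 0.05−0.1 μg with 2 mM p-nitrophenyl phosphate in 50 mM citrate pH 6.0, 0.1 M NaCl, 1 mM EDTA, 1 mM dithiothreitol, ± test compound; 37 °C for 30 min, quenched with 10 M NaOH; p-nitrophenol read at 405 nm; IC50 determined.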

C2C12 [4] = assay: Induction of 2-deoxy-[3H]-glucose uptake in mouse C2C12 cells at 5 uM after 2 hrs by liquid scintillation counting analysis; format: functional, cell-based; summary of the method: as §2
C2C12 [5] = assay: Potentiation of insulin-induced 2-deoxy-[3H]-glucose uptake in mouse C2C12 cells at 5 uM preincubated with cells followed by insulin induction for 30 mins by liquid scintillation counting analysis; format: functional, cell-based; summary of the method: as §1
C2C12 [6] = assay: Potentiation of insulin-induced 2-deoxy-[3H]-glucose uptake in mouse C2C12 cells at 30 uM preincubated with cells followed by insulin induction for 30 mins by liquid scintillation counting analysis relative to control; format: functional; summary of the method: as §1
C2C12 [7] = assay: Induction of 2-deoxy-[3H]-glucose uptake in mouse C2C12 cells at 30 uM after 2 hrs by liquid scintillation counting analysis; format: functional, cell-based; summary of the method: as §2

| SMILES | Activity (C2C12 [1]) [%] | Activity (C2C12 [2]) [%] | pIC50 [3] | further results |
| --- | --- | --- | --- | --- |
| CC(=O)O[C@H]1CC[C@@]2(C)C(=CC[C@H]3c4ccc([C@H](C)[C@@H]5NC[C@@H](C)C[C@H]5O)c(C)c4C[C@@H]32)C1 | 56 | 24.8 | 5.33 | – |
| CC1=C2C(=O)[C@H]3[C@@H](CC=C4C[C@@H](OC=O)CC[C@@]43C)[C@@H]2CC[C@]12O[C@@H]1C[C@H](C)CN[C@H]1[C@H]2C | 49.9 | 15 | 4.95 | Activity (C2C12 [4]): Active; Activity (C2C12 [5]): Active |
| C[C@H]1CC[C@@H]2N(C1)C[C@H]1[C@@H]3C[C@H]4[C@@H](CC=C5C[C@@H](OC=O)CC[C@@]54C)[C@@H]3C[C@H](O)[C@@H]1[C@]2(C)O | – | – | < 4.52 | – |
| CN(CCOc1ccc(CC2SC(=O)NC2=O)cc1)c1ccccn1 (stereo not drawn) [ROSIGLITAZONE] | – | – | – | Activity (C2C12 [6]): 47.3%; Activity (C2C12 [7]): Active |
| CC1=C2C(=O)[C@H]3[C@@H](CC[C@@H]4C[C@@H](O)C[C@@H](O)[C@@]43C)[C@@H]2CC[C@]12O[C@@H]1C[C@H](C)CN[C@H]1[C@H]2C | – | – | < 4.52 | – |
| C[C@@H]1CN[C@H]2[C@@H](C)[C@@]3(CC[C@@H]4C(=C[C@H]5[C@H]4CC=C4C[C@@H](O)CC[C@@]45C)[C@@]3(C)O)O[C@@H]2C1 | – | – | < 4.52 | – |
